M4 ag – human M4 muscarinic receptor agonists, primary screen, CHO-K1 cells, Fluo-8 calcium fluorescence; CHO-K1 hM4/Gqi5; vehicle 0%, full acetylcholine response 100%; activation, % at 3 µM; 360,000 compounds, 0.14% hits;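 active means activation above the run mean over all test wells plus 3 SD, cut at about 32% in these data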;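 further: peak over basal fluorescence ratio per well then scaled between controls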
Target sequence (P08173 whole entry, looked up): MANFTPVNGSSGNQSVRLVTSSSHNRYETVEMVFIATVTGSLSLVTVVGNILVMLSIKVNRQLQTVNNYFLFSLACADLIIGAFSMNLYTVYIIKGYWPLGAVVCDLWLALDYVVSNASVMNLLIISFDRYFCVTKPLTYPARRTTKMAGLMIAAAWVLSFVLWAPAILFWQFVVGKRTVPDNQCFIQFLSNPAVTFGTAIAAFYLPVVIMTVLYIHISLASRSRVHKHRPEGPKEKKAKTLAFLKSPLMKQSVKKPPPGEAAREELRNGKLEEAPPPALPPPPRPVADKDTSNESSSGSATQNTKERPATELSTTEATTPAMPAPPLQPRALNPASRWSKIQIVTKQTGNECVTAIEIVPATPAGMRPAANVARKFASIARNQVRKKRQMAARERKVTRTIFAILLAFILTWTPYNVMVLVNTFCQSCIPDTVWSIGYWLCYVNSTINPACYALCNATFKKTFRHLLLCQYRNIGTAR
OXTR potentiator – human OXTR potentiators, primary screen, fluorescence, CHO-OTR cells, Fluo-8 calcium; Fluo-8 calcium fluorescence, potentiator mode; 0% = oxytocin EC15, 100% = EC100; activation, % at 3 µM; 320,000 compounds, 0.061% hits;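 active means activation above that plate's cutoff, the mean activation of tested compounds plus 3 SD, cut at about 6.6% in these data, passing the limit was not always enough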
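Measured by – Fluo-8 calcium dye fluorescence · Test system – human OTR in CHO cells · Dosing – one concentration, 3.0 µM compound · Controls – EC15 oxytocin alone as 0%, 75 nM oxytocin as 100% · Evaluation – normalized max/min fluorescence ratio, % activation · Timing – 6 min pre-incubation, 100 s read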
V1R ag counter – agonists of human V1a receptor, primary screen, counter-screen for OXTR agonist project, fluorescence, CHO-V1R cells. Vasopressin V1a receptor (Homo sapiens), P37288. Fluo-8 calcium fluorescence, agonist mode; 0% DMSO, 100% 3 nM vasopressin. activation, % at 3 µM. 320,000 compounds, 0.25% hits. AID 2797, 2010;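 active means activation above the mean activation of all tested compounds plus 3 SD, per screening run, cut at about 20% in these data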;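 further: signal is peak over basal fluorescence ratio across a 100 second FLIPR read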
M4 antag – human M4 muscarinic receptor antagonists, primary screen, CHO cells, Fluo-8 calcium fluorescence; CHO-hM4 cells, ACh EC80; inhibition, % at 3 µM; 360,000 compounds, 0.73% hits;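 active means inhibition above its plate's cutoff, the mean inhibition of sample wells plus 3 SD, cut at about 27% in these data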
M4 PAM – human M4 muscarinic receptor positive allosteric modulators, primary screen, CHO-K1 cells, Fluo-8 calcium fluorescence; CHO-K1 hM4/Gqi5, ACh EC20; 0% = ACh EC20, 100% = maximal ACh; activation, % at 3 µM; 360,000 compounds, 0.4% hits; AID 624126, 2012;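 active means activation above its plate's cutoff, the mean activation of sample wells plus 3 SD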
OXTR ag – human OXTR agonists, primary screen, fluorescence, CHO-OTR cells, Fluo-8 calcium; Oxytocin receptor (Homo sapiens), P30559; Fluo-8 calcium fluorescence; normalized: DMSO 0%, oxytocin 100%; 320,000 compounds, 0.32% hits; activation, % at 3 µM; AID 2435, 2010;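 active means activation above the mean of all tested compounds plus 3 SD, cutoff set per screening run, cut at about 20% in these data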;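 further: peak over basal fluorescence ratio from a 100 s FLIPR kinetic read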
Hits are given with their value; – = inactive; · = not tested or not shown. Shown are actives, neighbours in structure and some others; about 1.5% of the full set was active somewhere.

SMILES	M4 ag	OXTR potentiator	V1R ag counter	M4 antag	M4 PAM	OXTR ag
Cc1ccc(C2C=C(c3ccccc3)Nc3ncnn32)cc1 (stereo unspecified)	–	–	–	–	–	–
O=C1N/C(=N\S(=O)(=O)c2ccccc2)S/C1=C\c1cc([N+](=O)[O-])ccc1O	125	–	20	–	–	25
O=C1NC2(CCCCCC2)C(=O)N1Cc1c(F)cccc1Cl	–	–	–	31	–	–
CCN(CC)C(=O)COc1ccc(/C=C(\C#N)S(=O)(=O)c2ccccc2)cc1OC	–	–	–	–	–	–
COc1ccc(S(=O)(=O)N2CC3CCCN3c3ccc(C(F)(F)F)cc32)cc1 (stereo unspecified)	–	–	–	29.8	–	–
O=C(NCc1ccco1)C1c2ccccc2Oc2ccccc21	–	–	–	27.1	–	–
COc1ccc(S(=O)(=O)NC(=O)C2(C)CCN2C(=O)CC2CC2)cc1 (stereo unspecified)	–	·	·	–	–	·
CCN(CC)CCOC(=O)C1(C2CCCCC2)CCCCC1	–	–	–	98	–	–
CC(=O)NC(Cc1c[nH]c2ccccc12)C(=O)N1CCN(S(=O)(=O)c2ccccc2)CC1 (stereo unspecified)	–	–	–	–	–	–
COc1ccccc1C(=O)N1CC(=O)Nc2ccc(C)cc2C1c1ccc(F)cc1 (stereo unspecified)	–	–	–	–	–	–
CCN1C(=O)/C(=C/c2ccc(N3CCCC3)cc2)NC1=S	58	–	91	37	–	110
CCN(CC)CCOC(=O)C1(c2ccccc2)CCCC1	–	–	–	98	–	–
CC(OC(=O)Cc1c(F)cccc1Cl)C(=O)NC1CCCCC1C (stereo unspecified)	–	–	–	–	–	–
Cn1c(=O)[nH]c(=O)c2c1nc(CN1CCN(c3ccccc3F)CC1)n2CCCc1ccccc1	–	–	–	–	22	–
COc1ccc(CCn2c(=O)[nH]c3cc(C(=O)NCCCN4CCOCC4)ccc3c2=O)cc1OC	–	–	–	–	–	–
O=C(NCCC1=CCCCC1)C1COc2ccccc2O1 (stereo unspecified)	–	–	–	–	–	–
Cc1cc(C)nc(/N=C(\N)N(Cc2ccccc2)Cc2ccccc2)n1	–	–	–	39	–	–
O=C(O)c1cc2c(ncc3c(=O)n(-c4ccccc4)[nH]c32)s1	–	·	·	–	–	·
Cc1ccccc1C(=O)NNC(=S)NC(=O)c1cccs1	39.1	–	64.6	–	–	36.1
CCn1c(Cl)c(C=O)s/c1=N\S(=O)(=O)c1ccccc1	–	–	–	74	–	–
Cc1ccccc1SCC(=O)OCC(=O)Nc1sccc1C(N)=O	–	–	–	30.7	–	–
COc1cccc2c1C1COC3C4CC(C(=O)O)C(C(C2)N13)N4C (stereo unspecified)	–	·	·	–	–	·
O=C1OC2(c3ccccc31)c1cc(I)c(O)c(I)c1Oc1c2cc(I)c(O)c1I	·	–	659.5	·	·	669.8
Cc1ccc(NC(=O)CN(C(=O)N2CCN(C)CC2)S(=O)(=O)c2ccc(C)cc2)cc1	–	–	–	–	–	–
CSc1ccccc1NC(=O)COC(=O)Cn1cc(C(F)(F)F)ccc1=O	–	–	–	–	–	–
SMILES	M4 ag	OXTR potentiator	V1R ag counter	M4 antag	M4 PAM	OXTR ag
CC(=O)Nc1ccc(NC(=O)c2nc(S(=O)(=O)Cc3cccc(C)c3)ncc2Cl)cc1	–	–	–	–	–	–
COc1cc(N2CCCC2)c(OC)cc1/C=C1/NC(=S)NC1=O	–	–	36	–	–	48
CC1(C(=O)NS(C)(=O)=O)CCN1C(=O)C/C=C/c1ccccc1 (stereo unspecified)	–	·	·	–	–	·
O=C(NC1CCCC1)C(C1CC1)n1c(-c2ccncc2)nc2ccccc21 (stereo unspecified)	–	·	·	–	–	·
CCC(C(=O)OCC(=O)C1(O)CCC2C3CCC4=CC(=O)CCC4(C)C3C(O)CC21C)C(C)C (stereo unspecified)	–	·	·	28	–	·
COc1ccc2c3c(cccc13)C(=O)CC2	78	·	·	–	–	·
CCN(CC)C(=O)C1c2ccccc2Oc2ccccc21	32.7	–	64.0	–	–	47.6
CC1(C)C[C@H]2C3=CCC4[C@@]5(C)CC[C@H](O[C@@H]6O[C@H](C(=O)O)[C@@H](O)[C@H](O)[C@H]6O)[C@@](C)(CO)C5CC[C@@]4(C)[C@]3(C)C[C@H](O)[C@@]2(CO)[C@@H](O)[C@@H]1O (stereo partly specified)	–	–	–	–	–	–
CCC(C(=O)NC1CCCC1)n1c(C2CCCC2)nc2ccccc21 (stereo unspecified)	–	·	·	–	–	·
CNC(=O)c1[nH]cnc1C(=O)Nc1ccccc1	–	–	–	–	–	–
CN(CC(=O)Nc1ccc(C#N)cc1)Cc1ccc(Cl)c(Cl)c1	–	–	–	43	–	–
Cc1ccc(NC(=O)C2(C)CCN2Cc2csc3ccccc23)cc1 (stereo unspecified)	–	·	·	45.9	–	·
O=C1NC(=O)C2(N1)C(=O)c1cccc3cccc2c13 (stereo unspecified)	161	·	·	29	–	·
CCCC(CCC)C(=O)OC1C[C@H]2CC[C@@H](C1)[N+]2(C)C (stereo partly specified)	–	–	–	99	–	–
Cc1ccccc1C(=O)N[C@H](C(=O)OCC(=O)NC1CC1)C(C)C	–	–	–	–	–	–
COc1ccc(-n2cc(CNCc3cccnc3)c(-c3cccc(F)c3)n2)cc1	–	–	–	–	–	–
CC(=O)OC1COC(OC2C(O)C(C)OC(OC3C(OC4CCC5(C)C(CCC6(C)C5CC=C5C7CC(C)(C)CCC7(C(=O)O)CCC56C)C4(C)CO)OCC(O)C3O)C2O)C(O)C1OC(C)=O (stereo unspecified)	·	–	115.5	·	·	91.8
CC1=C(C(=O)OCc2ccccc2)C(c2ccc(Cl)cc2)NC(=O)N1C (stereo unspecified)	–	–	–	–	–	–
COC(=O)CNC(=S)NC(=O)c1ccc(C(C)(C)C)cc1	–	–	–	26.8	–	–
Cc1cc(N/N=C/c2ccc(O)cc2O)nc(-c2ccccc2O)n1	–	–	–	30	–	–
Cc1cnc(CNC(=O)c2ccc3sc([C@H]4C[C@H](O)[C@@H](CO)O4)nc3c2)cn1	–	·	·	–	–	·
CC(C)S(=O)(=O)c1csc(NC(=O)Nc2cccc([N+](=O)[O-])c2)c1Cl	–	–	–	–	–	–
Cc1c(C)n(Cc2ccccc2)c2ncnc(Cl)c12	–	–	–	–	–	–
Cc1ccc(S(=O)(=O)NCCC(=O)N2CCC(C(N)=O)CC2)cc1C	–	–	–	–	26.4	–
